Data reported in ChEMBL document CHEMBL5143736, “Discovery and Optimization of a Synthetic Class of Nectin-4-Targeted CD137 Agonists for Immuno-oncology” (J Med Chem, 2022).
Values after ≈ are worked out from the molar mass of the structure shown. Active and inactive are the calls of the source. The calls are words filed in the database; no cut-off is given here.

Assays:
[1] = molecular target: T1, Tumor necrosis factor receptor superfamily member 9 (Homo sapiens, UniProt Q07011); assay: Induction of recombinant human CD137 assessed as increase in fold change in Emax incubated for 6 hrs by luminescence based microplate reader assay; conditions: filed as agonist
[2] = test system: PBMC; assay: […] activity in human PBMC stimulated with anti-CD3-mediated CD137 expression in cocultured with […] cell line assessed as increase in secretion of IFN gamma incubated for 48 hrs by Luminex assay; type: functional, cell-based; conditions: DDE = dose-dependent effect
Procedure, shortened: (§1)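 Healthy-donor PBMCs were thawed into R10 medium and cocultured with HT1376 cells at 10:1 effector:target (1×10^5 PBMC:1×10^4 tumor cells per well). Soluble anti-CD3 OKT3 (100 ng/mL) was added on day 0, then compound, 37 °C, 5% CO2. Supernatant IFNγ and IL-2 taken at 24 and 48 h, measured by Luminex. Four-parameter fit, n = 3, repeated in multiple donors.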

[3] = test system: PBMC; assay: […] activity in human PBMC stimulated with anti-CD3-mediated CD137 expression in cocultured with […] cell line assessed as increase in secretion of IL2 incubated for 48 hrs by Luminex assay; type: functional, cell-based; conditions: DDE = dose-dependent effect
Procedure, shortened: as §1

[4] = Thermodynamic solubility of the compound in phosphate buffer at pH 7.4; type: physicochemical; conditions: read-out: Therm_solubility
Procedure, shortened: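 Thermodynamic solubility measured in 50 mM phosphate buffer, pH 7.4.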

[5] = test system: CT26; assay: Antitumor activity against mouse CT26 cells expressed in CD137 transfected in BALB/c mouse at 1mg/kg, qd
[6] = molecular target: T1, Tumor necrosis factor receptor superfamily member 9; assay: Agonist activity at human CD137 expressed in Jurkat T cells co-expressing response element driven luciferase reporter gene assessed as fold change in Emax at 1:1 Nectin-4/CD137 ratio measured after 6 hrs by HT1376/CD137 reporter co-culture assay; type: cell-based; conditions: filed as agonist
[7] = Volume of distribution at steady state in Cynomolgus monkey at 1 mg/kg, iv administered for 30 min by LC-MS/MS analysis; type: ADME, organism-based, Macaca fascicularis; conditions: plasma, read-out: Vdss
Procedure, shortened: (§2)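 Male naïve cynomolgus monkeys received 1 mg/kg as a 30 min IV infusion in 25 mM histidine HCl, 10% sucrose, pH 7 (n = 2 animals/compound). Serial K2-EDTA plasma was protein-precipitated with internal standard and analysed by LC–MS/MS (Orbitrap, positive ion). Noncompartmental analysis gave clearance, Vdss and terminal half-life.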

[8] = Half life in Sprague-Dawley rat at 2 mg/kg, iv by LC/MS/MS analysis; conditions: in vivo
[9] = Plasma clearance in Cynomolgus monkey at 1 mg/kg, iv administered for 30 min by LC-MS/MS analysis; type: ADME, organism-based, Macaca fascicularis
Procedure, shortened: as §2

[10] = test system: CT26; assay: Antitumor activity against mouse CT26 cells expressed in CD137 transfected in BALB/c mouse at 5 mg/kg, ip
[11] = Half life in Cynomolgus monkey at 1 mg/kg, iv administered for 30 min by LC-MS/MS analysis; type: ADME, organism-based, Macaca fascicularis; conditions: plasma
Procedure, shortened: as §2

[12] = molecular target: T1, Tumor necrosis factor receptor superfamily member 9; assay: Induction of recombinant human CD137 assessed as increase in fold change in EC50 incubated for 6 hrs by luminescence based microplate reader assay; conditions: filed as agonist
[13] = molecular target: T1, Tumor necrosis factor receptor superfamily member 9; assay: Agonist activity at human CD137 expressed in Jurkat T cells co-expressing response element driven luciferase reporter gene assessed as fold change in EC50 at 1:1 Nectin-4/CD137 ratio measured after 6 hrs by HT1376/CD137 reporter co-culture assay; type: cell-based; conditions: filed as agonist
[14] = molecular target: T1, Tumor necrosis factor receptor superfamily member 9; assay: Binding affinity to human CD137 assessed as dissociation constant by surface plasmon resonance analysis
Procedure, shortened: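 Biacore T200 SPR, human CD137, 25 °C. Peptide series in PBS/0.05% Tween 20 with 0.5% DMSO: top 500 nM (threefold) or 10 μM (twofold), 6 further dilutions. Flow 90 μL/min, 60 s association, 100–600 s dissociation, glycine pH 2 regeneration. DMSO-corrected and double-referenced; kinetic fit gives ka, kd, KD.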

[15] = molecular target: T1, Tumor necrosis factor receptor superfamily member 9; assay: Binding affinity to human CD137 assessed as dissociation constant using 1:1 Nectin-4/CD137 by surface plasmon resonance analysis; conditions: filed as agonist
Procedure, shortened: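 Biacore T200 SPR against human CD137 protein at 25 °C. Peptide series in PBS/0.05% Tween 20 with 0.5% final DMSO; top concentration 500 nM (6 further threefold dilutions) or 10 μM (6 further twofold dilutions). 60 s association, 100–600 s dissociation, 10 mM glycine pH 2 regeneration. Data DMSO-corrected and double-referenced; kinetic fit gives ka, kd and KD.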

T1 sequence (Q07011 whole entry): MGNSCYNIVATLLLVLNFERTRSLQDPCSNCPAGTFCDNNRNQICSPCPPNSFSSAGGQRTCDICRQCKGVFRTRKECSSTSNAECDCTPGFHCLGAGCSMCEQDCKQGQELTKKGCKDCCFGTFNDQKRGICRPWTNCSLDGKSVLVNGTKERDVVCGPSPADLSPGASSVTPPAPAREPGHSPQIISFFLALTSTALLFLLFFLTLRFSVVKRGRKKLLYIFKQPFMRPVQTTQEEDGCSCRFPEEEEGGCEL

CCCC[C@@H]1NC(=O)[C@H](Cc2ccc(O)cc2)NC(=O)[C@@H]2CCCN2C(=O)[C@H](CC(=O)O)NC(=O)[C@H](C)NC(=O)[C@H](Cc2ccccc2)NC(=O)[C@@H]2CSCCC(=O)N3CN(CN(C3)C(=O)CCSC[C@@H](C(=O)N[C@@H](C)C(N)=O)NC1=O)C(=O)CCSC[C@H](NC(C)=O)C(=O)N[C@@H](CC(C)(C)C)C(=O)N1CCC[C@H]1C(=O)N[C@@H](CCC(=O)O)C(=O)N[C@H](CCCCNC(=O)CCc1cn(CCOCCOCCOCCOCCOCCC(=O)N[C@H]3CSCCC(=O)N4CN5CN(C4)C(=O)CCSC[C@H](NC(=O)[C@@H](CC(=O)O)NC(=O)[C@H](Cc4cccc6ccccc46)NC(=O)[C@@H]4CCCN4C3=O)C(=O)N[C@@H](CCSC)C(=O)N[C@@H](CCCCNC(=N)N)C(=O)N[C@@H](CC(=O)O)C(=O)N[C@@H](Cc3c[nH]c4ccccc34)C(=O)N[C@@H](CO)C(=O)N[C@@H]([C@@H](C)O)C(=O)N3CCC[C@H]3C(=O)N3C[C@H](O)C[C@H]3C(=O)N[C@@H](Cc3c[nH]c4ccccc34)C(=O)N[C@H](C(N)=O)CSCCC5=O)nn1)C(=O)N1CCC[C@H]1C(=O)N[C@@H](Cc1ccc(O)cc1)C(=O)N2
fold change (FC) [1]: 2
Activity [2]: Dde
Activity [3]: Dde
solubility thermodynamic [4]: 29 mg/mL (≈ 6.16 mM)
Activity [5]: Active
fold change (FC) [6]: 2
Vd [7]: 0.6 L/kg
half-life [8]: 55.8 min
clearance [9]: 30 mL/min/kg
Activity [10]: Active
half-life [11]: 30 min
fold change (FC) [12]: 8.3
fold change (FC) [13]: 8.3

CCCC[C@@H]1NC(=O)[C@H](Cc2ccc(O)cc2)NC(=O)[C@@H]2CCCN2C(=O)[C@H](CC(=O)O)NC(=O)[C@H](C)NC(=O)[C@H](Cc2ccccc2)NC(=O)[C@@H]2CSCCC(=O)N3CN(CN(C3)C(=O)CCSC[C@@H](C(=O)N[C@@H](CNC(=O)CCc3cn(CCOCCOCCOCCOCCOCCOCCOCCOCCOCCOCCOCCOCCC(=O)NCCC(=O)N(C)CC(=O)N(C)CC(=O)N(C)CC(=O)N(C)CC(=O)N(C)CC(=O)N(C)CC(=O)N(C)CC(=O)N(C)CC(=O)N(C)CC(=O)N(C)CC(=O)N[C@H]4CSCCC(=O)N5CN6CN(C5)C(=O)CCSC[C@H](NC(=O)[C@@H](CC(=O)O)NC(=O)[C@H](Cc5cccc7ccccc57)NC(=O)[C@@H]5CCCN5C4=O)C(=O)N[C@H](CCSC)C(=O)N[C@@H](CCCCNC(=N)N)C(=O)N[C@H](CC(=O)O)C(=O)N[C@@H](Cc4c[nH]c5ccccc45)C(=O)N[C@@H](CO)C(=O)N[C@@H]([C@H](C)O)C(=O)N4CCC[C@H]4C(=O)N4C[C@H](O)C[C@H]4C(=O)N[C@@H](Cc4c[nH]c5ccccc45)C(=O)N[C@H](C(N)=O)CSCCC6=O)nn3)C(N)=O)NC1=O)C(=O)CCSC[C@H](NC(C)=O)C(=O)N[C@@H](CC(C)(C)C)C(=O)N1CCC[C@H]1C(=O)N[C@@H](CCC(=O)O)C(=O)N[C@@H](C)C(=O)N1CCC[C@H]1C(=O)N[C@@H](Cc1ccc(O)cc1)C(=O)N2
Activity [2]: Dde
Activity [3]: Dde
half-life [8]: 21.6 min

CCCC[C@@H]1NC(=O)[C@H](Cc2ccc(O)cc2)NC(=O)[C@@H]2CCCN2C(=O)[C@H](CC(=O)O)NC(=O)[C@H](C)NC(=O)[C@H](Cc2ccccc2)NC(=O)[C@@H]2CSCCC(=O)N3CN(CN(C3)C(=O)CCSC[C@@H](C(=O)N[C@@H](CNC(=O)CCOCCOCCOCCOCCOCCn3cc(CCC(=O)N[C@H]4CSCCC(=O)N5CN6CN(C5)C(=O)CCSC[C@H](NC(=O)[C@@H](CC(=O)O)NC(=O)[C@H](Cc5cccc7ccccc57)NC(=O)[C@@H]5CCCN5C4=O)C(=O)N[C@@H](CCSC)C(=O)N[C@@H](CCCCNC(=N)N)C(=O)N[C@@H](CC(=O)O)C(=O)N[C@@H](Cc4c[nH]c5ccccc45)C(=O)N[C@@H](CO)C(=O)N[C@@H]([C@@H](C)O)C(=O)N4CCC[C@H]4C(=O)N4C[C@H](O)C[C@H]4C(=O)N[C@@H](Cc4c[nH]c5ccccc45)C(=O)N[C@H](C(N)=O)CSCCC6=O)nn3)C(N)=O)NC1=O)C(=O)CCSC[C@H](NC(C)=O)C(=O)N[C@@H](CC(C)(C)C)C(=O)N1CCC[C@H]1C(=O)N[C@@H](CCC(=O)O)C(=O)N[C@H](C)C(=O)N1CCC[C@H]1C(=O)N[C@@H](Cc1ccc(O)cc1)C(=O)N2
half-life [8]: 57.6 min

CCCC[C@@H]1NC(=O)[C@H](Cc2ccc(O)cc2)NC(=O)[C@@H]2CCCN2C(=O)[C@H](CC(N)=O)NC(=O)[C@H](C)NC(=O)[C@H](Cc2ccccc2)NC(=O)[C@@H]2CSCCC(=O)N3CN(CN(C3)C(=O)CCSC[C@H](NC(C)=O)C(=O)N[C@@H](CC(C)(C)C)C(=O)N3CCC[C@H]3C(=O)N[C@@H](CCC(=O)O)C(=O)N[C@H](CCCCNC(=O)CCc3cn(CCOCCOCCOCCOCCOCCC(=O)N[C@H]4CSCCC(=O)N5CN6CN(C5)C(=O)CCSC[C@H](NC(=O)[C@@H](CC(=O)O)NC(=O)[C@H](Cc5cccc7ccccc57)NC(=O)[C@@H]5CCCN5C4=O)C(=O)N[C@@H](CCSC)C(=O)N[C@@H](CCCCNC(=N)N)C(=O)N[C@@H](CC(=O)O)C(=O)N[C@@H](Cc4c[nH]c5ccccc45)C(=O)N[C@@H](CO)C(=O)N[C@@H]([C@@H](C)O)C(=O)N4CCC[C@H]4C(=O)N4C[C@H](O)C[C@H]4C(=O)N[C@@H](Cc4c[nH]c5ccccc45)C(=O)N[C@H](C(N)=O)CSCCC6=O)nn3)C(=O)N3CCC[C@H]3C(=O)N[C@@H](Cc3ccc(O)cc3)C(=O)N2)C(=O)CCSC[C@@H](C(N)=O)NC1=O
Kd [14]: 878 nM

CCCC[C@@H]1NC(=O)[C@H](Cc2ccc(O)cc2)NC(=O)[C@@H]2CCCN2C(=O)[C@H](CC(=O)O)NC(=O)[C@H](C)NC(=O)[C@H](Cc2ccccc2)NC(=O)[C@@H]2CSCCC(=O)N3CN(CN(C3)C(=O)CCSC[C@@H](C(=O)N[C@@H](CNC(=O)CCc3cn(CCOCCOCCOCCOCCOCCOCCOCCOCCOCCOCCNC(=O)N[C@H]4CSCCC(=O)N5CN6CN(C5)C(=O)CCSC[C@H](NC(=O)[C@@H](CC(=O)O)NC(=O)[C@H](Cc5cccc7ccccc57)NC(=O)[C@@H]5CCCN5C4=O)C(=O)N[C@@H](CCSC)C(=O)N[C@@H](CCCCNC(=N)N)C(=O)N[C@@H](CC(=O)O)C(=O)N[C@@H](Cc4c[nH]c5ccccc45)C(=O)N[C@@H](CO)C(=O)N[C@@H]([C@@H](C)O)C(=O)N4CCC[C@H]4C(=O)N4C[C@H](O)C[C@H]4C(=O)N[C@@H](Cc4c[nH]c5ccccc45)C(=O)N[C@H](C(N)=O)CSCCC6=O)nn3)C(N)=O)NC1=O)C(=O)CCSC[C@H](NC(=O)[C@H](C)NC(C)=O)C(=O)NC([C@@H](C)CC)C(=O)N[C@@H](CCC(=O)O)C(=O)N[C@@H](CCC(=O)O)C(=O)NCC(=O)N[C@@H](CCC(N)=O)C(=O)N[C@@H](Cc1ccc(O)cc1)C(=O)N2 (stereo not given in full)
Activity [15]: 73 nM

CCCC[C@@H]1NC(=O)[C@H](Cc2ccc(O)cc2)NC(=O)[C@@H]2CCCN2C(=O)[C@H](CCC(=O)O)NC(=O)[C@H](C)NC(=O)[C@H](Cc2ccccc2)NC(=O)[C@@H]2CSCCC(=O)N3CN(CN(C3)C(=O)CCSC[C@H](NC(C)=O)C(=O)N[C@@H](CC(C)(C)C)C(=O)N3CCC[C@H]3C(=O)N[C@@H](CCC(=O)O)C(=O)N[C@H](CCCCNC(=O)CCc3cn(CCOCCOCCOCCOCCOCCC(=O)N[C@H]4CSCCC(=O)N5CN6CN(C5)C(=O)CCSC[C@H](NC(=O)[C@@H](CC(=O)O)NC(=O)[C@H](Cc5cccc7ccccc57)NC(=O)[C@@H]5CCCN5C4=O)C(=O)N[C@@H](CCSC)C(=O)N[C@@H](CCCCNC(=N)N)C(=O)N[C@@H](CC(=O)O)C(=O)N[C@@H](Cc4c[nH]c5ccccc45)C(=O)N[C@@H](CO)C(=O)N[C@@H]([C@@H](C)O)C(=O)N4CCC[C@H]4C(=O)N4C[C@H](O)C[C@H]4C(=O)N[C@@H](Cc4c[nH]c5ccccc45)C(=O)N[C@H](C(N)=O)CSCCC6=O)nn3)C(=O)N3CCC[C@H]3C(=O)N[C@@H](Cc3ccc(O)cc3)C(=O)N2)C(=O)CCSC[C@@H](C(N)=O)NC1=O
Kd [14]: 2370 nM
